The subject of data set [1] is M059J. The experiment in a line: Cytotoxicity against human M059J ATCC CRL2366 cells by MTT assay. Type of data set: functional, cell-based.
In data set [2] the test system is A549. The experiment in a line: Cytotoxicity against human A549 cells by MTT assay. The class given is functional, cell-based. (In general: Tetrazolium assays rely on reduction of a dye to a coloured formazan, in cell work by metabolically active cells.)
Data set [3] in a line: Cytotoxicity against mouse 3LL cells by MTT assay. Type of data set: functional, cell-based.
Data set [4] relates to MCF7. The experiment in a line: Cytotoxicity against human MCF7 cells by SRB assay. The class given is functional, cell-based. (In general: Sulforhodamine B stains cellular protein and so reports cell mass.)
The nature of data set [5]: Cytotoxicity against human MCF10A cells by SRB assay. The class given is cell-based. As to conditions: mcf-10a.
For another data set, the system named is ATCC CRL2365. In words: Cytotoxicity against human M059K ATCC CRL2365 cells by SRB assay. The class given is functional, cell-based.
Data set [6] relates to M059J. The experiment in a line: Cytotoxicity against human M059J ATCC CRL2366 cells by SRB assay. The class given is functional, cell-based.
The subject of data set [7] is A549. In words: Cytotoxicity against human A549 cells by SRB assay. Type of data set: functional, cell-based.
Another data set concerns 3LL. In words: Cytotoxicity against mouse 3LL cells by SRB assay. The class given is functional, cell-based.
The nature of data set [8]: Inhibition of Electron transport protein complex 1 in bovine heart submitochondrial particles assessed as NADH oxidase activity by spectrophotometric analysis. The arrangement: species or system Bos taurus. In a few lines:
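Beef-heart inverted SMP (stored at −80 °C in 0.25 M sucrose, 10 mM Tris-HCl pH 7.4) diluted to 0.5 mg/mL and NADH-activated. Inhibitor pre-equilibrated with SMP 5 min in 50 mM Hepes pH 7.5, 5 mM MgCl2. NADH started the reaction. Initial linear rates were read at 340 nm, 30 °C, with DMSO ≤2%. IC50 is half-maximal inhibition of control; mean ± SD, three independent experiments.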

The nature of data set [9]: Inhibition of Electron transport protein complex 1 in bovine heart submitochondrial particles assessed as NADH ubiquinone oxidoreductase oxidase activity by spectrophotometric analysis in presence of exogenous ubiquinone 1. Also on record: species or system Bos taurus. In a few lines: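 Activated beef-heart inverted SMP were pre-equilibrated with inhibitor 5 min, then NADH was added at 30 °C. Medium: 0.25 M sucrose, 1 mM MgCl2, 2 mM KCN, antimycin A, ubiquinone Q1, 50 mM phosphate pH 7.4. Rate was followed at 340 nm, DMSO ≤2%. IC50 is half-maximal inhibition of control; mean ± SD of three independent experiments.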

Data set [10] is filed under the species Bos taurus. The experiment in a line: Inhibition of Electron transport protein complex 1 in bovine heart submitochondrial particles assessed as residual NADH oxidase activity at 1 uM by spectrophotometric analysis.
For data set [11], the species on record is Bos taurus. The experiment in a line: Inhibition of Electron transport protein complex 1 in bovine heart submitochondrial particles assessed as residual NADH ubiquinone oxidoreductase oxidase activity at 1 uM by spectrophotometric analysis in presence of exogenous ubiquinone 1.
The subject of data set [12] is MCF7. The experiment in a line: Induction of shift to glycolysis in human MCF7 cells assessed as lactate production at 0.38 uM after 3 hrs. The class given is functional.
In data set [13] the test system is MCF7. The experiment in a line: Cytotoxicity against human MCF7 cells by MTT assay. Type of data set: functional, cell-based.
Data set [14] is described as follows: Cytotoxicity against human MCF10A cells by MTT assay. Type of data set: cell-based. As to conditions: MCF-10A.
A short description of data set [15]: Cytotoxicity against human M059K ATCC CRL2365 cells by MTT assay. The class given is functional, cell-based.
In data set [16] the test system is MCF7. The experiment in a line: Induction of shift to glycolysis in human MCF7 cells assessed as lactate production at 18.2 uM after 3 hrs. The class given is functional.
The test system of data set [17] is MCF7. In words: Induction of shift to glycolysis in human MCF7 cells assessed as lactate production at < 0.15 uM after 3 hrs. The class given is functional.
Data set [18] relates to MCF7. The experiment in a line: Induction of shift to glycolysis in human MCF7 cells assessed as lactate production at 6.6 uM after 3 hrs. Type of data set: functional.
In data set [19] the test system is MCF7. In words: Induction of shift to glycolysis in human MCF7 cells assessed as lactate production at 0.44 uM after 3 hrs. Type of data set: functional.

Each structure is given as a SMILES string. Activity calls are given as the source filed them. The rule behind the calls is not given here.

What is called IC50 is the concentration at which inhibition is half-maximal. For the compound `CCCCCCCC#CC[C@@H](O)[C@H]1CC[C@H]([C@H]2CC[C@H]([C@H](O)CC#CCCCCCCC)O2)O1`, the IC50 in the data set with M059J [1] was more than 20.9 µM; in the data set with A549 [2] it was 13.2 µM; in data set [3] it was 5.2 µM; in data set [8], 0.0301 µM; in [9], 0.048 µM; in the data set on MCF7 [13], 7.6 µM. For the same compound, the 50% inhibitory concentration (IC50) in data set [14] was 2 µM; in data set [15] it was 20.3 µM. Further, the result in the data set with MCF7 [4], with ATCC CRL2365, in the data set with M059J [6], with A549 [7] and in the data set with 3LL was Active. Besides, the Activity result in data set [5] is “Active”; in the data set filed under Bos taurus [10], 12%; in the data set listed under Bos taurus [11] it was 18%; with MCF7 [12], 1080 µM.
On to `CCCCc1ccc(OCCCCC[C@@H](O)[C@H]2CC[C@H]([C@H]3CC[C@H]([C@H](O)CCCCCOc4ccc(CCCC)cc4)O3)O2)cc1`, for which the IC50 in the data set on M059J [1] is more than 16 µM; with A549 [2], more than 16 µM; in data set [3], 0.64 µM; in data set [8], 0.0196 µM; in data set [9] it was more than 15 µM; in the data set with MCF7 [13], more than 16 µM. Also, the IC50 in [14] and in data set [15] was more than 16 µM throughout. In addition, in the data set on MCF7 [16], the Activity amounted to 572 µM.
As for `CCCCCC[C@H]1C(=O)O[C@H](C)[C@H](NC(=O)c2cccc(NC=O)c2O)C(=O)O[C@@H](C)[C@@H]1OC(=O)CC(C)C` [ANTIMYCIN A], the Activity in the data set on MCF7 [17] is 1520 µM.
Turning to `CCCCCCCCCC[C@@H](O)[C@H]1CC[C@H]([C@H]2CC[C@H]([C@H](O)CCCCCCCCCC)O2)O1` [dleta-lac-Acetogenin], the IC50 is more than 20 µM in the data set on M059J [1]; more than 20 µM with A549 [2]; 0.99 µM in [3]; 0.0123 µM in [8]; 10.4 µM in data set [9]; more than 20 µM in the data set on MCF7 [13]. Moreover, the IC50 in [14] and in [15] was more than 20 µM in each case. Moreover, the Activity in the data set on MCF7 [18] was determined as 616 µM.
Consider `CCCCc1ccc(OCCC#CC[C@@H](O)[C@H]2CC[C@H]([C@H]3CC[C@H]([C@H](O)CC#CCCOc4ccc(CCCC)cc4)O3)O2)cc1`, for which the IC50 was more than 16 µM with M059J [1]; more than 16 µM with A549 [2]; 0.48 µM in data set [3]; 0.0388 µM in data set [8]; 1.7 µM in data set [9]; more than 16 µM in the data set with MCF7 [13]. The IC50 is more than 16 µM in data set [14] and 14.6 µM in [15]. Moreover, the results for the Activity in the data set listed under Bos taurus [10], in the data set filed under Bos taurus [11] and in the data set on MCF7 [19] were 18%, 25% and 1280 µM, respectively.

The values above are taken from ChEMBL document CHEMBL1154507, “Synthesis and characterization of Deltalac-acetogenins that potently inhibit mitochondrial complex I” (Bioorg Med Chem, 2009).
